Measurements as given in publication PMC5014782 (Diabetes Therapy, 2016).
Entries after “also recorded” stand apart in the source; their conditions may differ. Read-outs that look alike come from different tables or passages of the source. Marks after values point to notes of the source that are not given here.

Tests used:
[1] = Population pharmacokinetic analysis; format: in vivo, human
Outline: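 NONMEM 7.2 two-compartment model with lagged first-order absorption (lag fixed at 0.5 h) and first-order elimination. Fitted to 12,503 plasma concentrations from 2761 patients given oral doses of 1–100 mg once daily in ten Phase I–III studies; placebo excluded and first-hour samples dropped. eGFR by the MDRD formula, with a reference patient at eGFR 100 mL/min/1.73 m2. Bootstrap precision check.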

[2] = tested on: patients with type 2 diabetes mellitus; experiment: Exposure–response analysis for efficacy; format: in vivo, human; conditions: for Target of the maximal response for FPG and HbA1c obtained: after 24 weeks
Outline: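 NONMEM population PK/PD turnover model fitted to 25,361 FPG and 22,012 HbA1c values from 4065 patients, placebo arms included, in three Phase II and four Phase III trials of ≥12 weeks. AUCss drives FPG elimination through a non-linear Emax term, and FPG changes drive HbA1c production. Steady-state baseline assumed. Covariates on Gmax include eGFR and baseline FPG. Precision checked by bootstrap.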

[3] = tested on: patients with type 2 diabetes mellitus; format: in vivo, human; conditions: 24 weeks, median (2.5th, 97.5th percentile)
[4] = tested on: patients with type 2 diabetes mellitus; experiment: Exposure–response analysis for safety/tolerability; format: in vivo, human; conditions: empagliflozin therapy compared with placebo-treated patients; OR (95% CI)
Outline: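 Logistic regression (R glm, binomial, logit link) of dichotomous patient-level adverse-event endpoints, each counted as any event during study. Endpoints: confirmed hypoglycemia (plasma glucose <3.9 mM and/or assistance required), and UTI, genital infection and volume depletion defined by 73, 89 and 8 preferred terms. Covariates enter additively with steady-state AUC relative to reference. Odds ratios computed for empagliflozin treatment.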

[5] = tested on: patients with type 2 diabetes mellitus; conditions: cited from earlier work; for Placebo-corrected reduction in HbA1c / Reduction in FPG: Phase III
[6] = Japanese patients with T2DM and renal impairment; subjects with renal impairment; cited from earlier work
[7] = eGFR 15 mL/min/1.73 m^2 vs reference patient with eGFR 100 mL/min/1.73 m^2

In the case of OC[C@H]1O[C@@H](c2ccc(Cl)c(Cc3ccc(O[C@H]4CCOC4)cc3)c2)[C@H](O)[C@@H](O)[C@@H]1O [empagliflozin], the “Increase in typical AUCss” value [1, 7] is reported as 88.1%, the “Reduction in CL/F” value [1, 7] is reported as 46.8% and the “Increase in typical AUCss” value ([1]; eGFR 30 mL/min/1.73 m^2 vs reference patient with eGFR 100 mL/min/1.73 m^2) is reported as 49.2%. The “Increase in typical AUCss” value ([1]; eGFR 60 mL/min/1.73 m^2 vs reference patient with eGFR 100 mL/min/1.73 m^2) was 18.5%, the “Increase in mean AUCss” value ([1]; eGFR ≥60 mL/min/1.73 m^2 vs reference eGFR 100 mL/min/1.73 m^2) was ≤ 20% and the Vd/F ([1]; human, plasma, oral) was 3.14 L. For the same compound, the “Increase in exposure (AUCss) in renal impairment” value ([1]; patients with (severe) renal impairment) was “less than twofold increase in exposure; also recorded: increased less than twofold; also recorded: increase in exposure less than twofold”, the first-order ka ([1]; typical value given the reference covariates) was 0.196 L/h and the “Target of the maximal response for FPG and HbA1c obtained” value ([2]; once daily dose of approximately 10 mg) was 80%. For the same compound, the “Target of the maximal response for FPG and HbA1c obtained” value ([2]; once daily dose of approximately 25 mg) was 90%, the “Efficacy (effect on FPG) maintained in renal impairment” value ([2]; eGFR as low as 30 mL/min/1.73 m^2) was “nearly half the maximal effect” and the “Once daily dose whose median exposure corresponds to AUC50” value ([2]; once daily dose) was “around 3 mg”. The “Median change from baseline in glycated hemoglobin, Observed” value (from here on “Median change from baseline”) ([3]; 10 mg, eGFR 30–60 mL/min/1.73 m^2 (study 10), five patients) was −0.90 (−1.81, 0.12)^a, the “Median change from baseline” value ([3]; 10 mg, eGFR 45–60 mL/min/1.73 m^2 (study 10), five patients) was −0.90 (−1.81, 0.12)^a and the “Median change from baseline” value ([3]; 10 mg, eGFR 60–90 mL/min/1.73 m^2 (study 10)) was −0.40 (−1.70, 0.76). The “Median change from baseline” value ([3]; 10 mg, elderly (75–85 years)) was −0.65 (−2.44, 0.40), the “Median change from baseline” value ([3]; 25 mg, eGFR 30–45 mL/min/1.73 m^2 (study 10)) was −0.30 (−1.83, 1.43) and the “Median change from baseline” value ([3]; 25 mg, eGFR 30–60 mL/min/1.73 m^2 (study 10)) was −0.40 (−2.00, 1.25). The “Median change from baseline” value ([3]; 25 mg, eGFR 45–60 mL/min/1.73 m^2 (study 10)) was −0.40 (−1.97, 0.88), the “Median change from baseline” value ([3]; 25 mg, eGFR 60–90 mL/min/1.73 m^2 (study 10)) was −0.70 (−1.64, 0.90) and the “Median change from baseline” value ([3]; 25 mg, elderly (75–85 years)) was −0.50 (−2.03, 0.60). The “OR for UTI” value [4] was 0.941 (0.687, 1.29), the “OR for genital infection” value [4] was 5.08 (2.77, 9.34) and the OR for hypoglycemia [4] was 1.11 (0.811, 1.52). The “OR for volume depletion” value [4] was 1.44 (0.517, 4.01), the “Placebo-corrected reduction in HbA1c” value ([5]; add-on therapy, 10 mg) was −0.4% to −0.7% and the “Reduction in FPG” value ([5]; add-on therapy, 10 mg) was −0.9 to −1.5 mM. The “Placebo-corrected reduction in HbA1c” value ([5]; add-on therapy, 25 mg) was −0.5% to −0.7%, the “Reduction in FPG” value ([5]; add-on therapy, 25 mg) was −1.2 to −1.8 mM and the “Placebo-corrected reduction in HbA1c” value ([5]; monotherapy, 10 mg) was −0.7%. The “Reduction in FPG” value ([5]; monotherapy, 10 mg) was -1.7 mM, the “Placebo-corrected reduction in HbA1c” value ([5]; monotherapy, 25 mg) was −0.9% and the “Reduction in FPG” value ([5]; monotherapy, 25 mg) was -2.0 mM. The “Effect on HbA1c as add-on to existing antidiabetic therapy” value ([5]; patients with T2DM and stage 2 or 3 CKD) was “significant reductions in HbA1c”, the “Effect on HbA1c” value ([5]; patients with severe renal impairment (stage 4 CKD)) was “no reduction in HbA1c was observed” and the “Increase in exposure for patients with renal impairment” value [6] was “less than twofold”.
